MT1-MMP act inh – blockers of MT1-MMP proenzyme processing, primary screen, HT1080 RFP-PRO-GFP cells, GFP/RFP fluorescence; Matrix metalloproteinase-14 (Homo sapiens), P50281; GFP/RFP ratio fluorescence, overnight; percent of plate control window, DMSO zero; GFP/RFP ratio change, % at 20 µM; actives 0.061% (n = 360,000); AID 651647, 2012;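 active means GFP/RFP ratio change of at least 30% with cell ATP level not reduced by more than half and red fluorescence within 50% of control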
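Read-out: GFP/RFP fluorescence ratio; Test system: RFP-PRO-GFP reporter HT1080 cells; Compound dosing: single-point 20 µM compound, 1% DMSO; Times: overnight compound exposure at 37 °C.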
SKN-1 block – suppressors of acrylamide-induced Pgst-4::GFP reporter in worms, primary screen, SKN-1 inhibitor project, whole organism, uHTS, GFP/RFP fluorescence ratio, strain VP596; C. elegans VP596 Pgst-4::GFP/RFP ratio, 24 h; inhibition, % at 21.8 µM; actives 0.49% (n = 360,000); AID 624304, 2012;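 active means interference check ratio from 0.5 to 1.5 plus GFP to RFP signal ratio inhibition reaching or exceeding a fixed threshold, cut at about 30% in these data, passing the limit was not always enough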
PREPL inhibitor – PREPL enzyme inhibitors, primary screen, biochemical, fluorescence polarization; AID 2751, 2010; inhibition, % at 5.96 µM; actives 0.68% (n = 320,000); recombinant PREPL, fluorescence polarization activity-based probe; in the data active means inhibition above about 43%
TbMetRS inhib – T. brucei MetRS inhibitors, primary screen, biochemical, luminescence; actives 0.4% (n = 360,000); AID 624268, 2012; methionyl-tRNA synthetase (Trypanosoma brucei brucei); purified T. brucei MetRS, ATP depletion, Kinase-Glo luminescence; inhibition, % at 11.9 µM;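 active means inhibition above a per-plate cutoff of the control wells' mean inhibition plus 3 SD, cut at about 5.5% in these data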
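assay system = parasite MetRS enzyme | timing = 15 min preincubation, 2 h reaction, all 25 °C | evaluation = percent inhibition relative to median high and low control wells | medium = HEPES buffer containing pyrophosphatase, BSA, spermine, DTT | compound = single dose, 11.9 µM final nominal, 0.9% final DMSO | detection = Kinase-Glo luminescence, ATP depletion format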
eLon inh – inhibitors of E. coli Lon protease, primary screen, biochemical, fluorescence polarization. P0A9M0. purified E. coli Lon protease. inhibition, % at 7.94 µM. actives 0.42% (n = 360,000). AID 602123, 2011; in the data active means inhibition above about 13%, passing the limit was not always enough
Target sequence (P0A9M0 whole entry, looked up): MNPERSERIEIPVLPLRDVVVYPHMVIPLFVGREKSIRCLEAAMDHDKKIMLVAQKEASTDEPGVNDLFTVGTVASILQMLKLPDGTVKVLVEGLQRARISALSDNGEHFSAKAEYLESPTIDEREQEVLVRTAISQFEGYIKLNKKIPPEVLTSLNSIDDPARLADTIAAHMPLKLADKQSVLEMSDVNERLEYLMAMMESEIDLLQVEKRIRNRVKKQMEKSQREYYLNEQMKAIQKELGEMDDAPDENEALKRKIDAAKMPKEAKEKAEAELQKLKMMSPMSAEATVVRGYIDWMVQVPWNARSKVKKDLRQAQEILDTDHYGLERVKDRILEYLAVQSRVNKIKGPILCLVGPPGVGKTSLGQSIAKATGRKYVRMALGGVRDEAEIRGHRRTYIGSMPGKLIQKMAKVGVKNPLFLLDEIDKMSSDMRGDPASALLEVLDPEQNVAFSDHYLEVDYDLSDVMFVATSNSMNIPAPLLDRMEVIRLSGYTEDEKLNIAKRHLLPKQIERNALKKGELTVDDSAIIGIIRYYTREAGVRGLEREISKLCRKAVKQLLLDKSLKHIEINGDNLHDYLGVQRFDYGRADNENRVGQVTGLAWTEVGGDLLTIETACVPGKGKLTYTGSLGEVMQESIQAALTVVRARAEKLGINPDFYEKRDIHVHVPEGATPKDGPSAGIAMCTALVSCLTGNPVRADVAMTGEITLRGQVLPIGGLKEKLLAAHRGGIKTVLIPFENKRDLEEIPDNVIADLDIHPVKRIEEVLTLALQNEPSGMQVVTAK
hiPSC survival – enhancers of single-cell hiPSC survival, primary screen, ATPlite luminescence. 100% = ROCK inhibitor wells, 0% = DMSO. survival enhancement, % at 20 µM. actives 0.044% (n = 360,000). AID 602274, 2012; in the data active means survival enhancement above about 18%;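 further: cells exposed to compounds for 16 hours before the ATP read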
Large screens that a line does not name were inactive. This is a sample that favours compounds with a hit; in the whole collection about 1.8% have one here.

CCOc1ccc(NC(=O)CSc2nnc(C3CC3)n2C)cc1S(=O)(=O)N1CCCCC1	none
CC(C)(C)N=C1NN=C(c2ccc(Cl)cc2)CS1	SKN-1 block 50.6
CC(C)OCCCn1c(=S)[nH]c2cc3c(cc2c1=O)OCO3	SKN-1 block 38.5
Cc1ccc2nc(SCc3ccc([N+](=O)[O-])cc3)[nH]c2c1	TbMetRS inhib 18.8
Cc1nc(Oc2ccccc2)c2oc3ccccc3c2n1	SKN-1 block 38.0
Cc1ccccc1-n1c(SCc2c(C)noc2C)nnc1-c1ccncc1	none
COc1ccccc1NC(=O)CSc1ccc2nnc(-c3cccnc3)n2n1	none
CCC(C)NC(=O)c1cn(CC)c2cc(N3CCN(C(=O)c4ccco4)CC3)c(F)cc2c1=O (centres undefined)	none
Cc1cc2ccccc2n1CCNC(=O)c1ccccc1	SKN-1 block 47.8
CCOC(=O)CN1C=C(c2ccc3ccccc3n2)C(C[N+](=O)[O-])c2ccccc21 (centres undefined)	eLon inh 115.4
c1ccc(CSc2ncnc3ccccc23)cc1	SKN-1 block 59
O=C(CSc1nnc(CNc2ccc(F)cc2)n1Cc1ccco1)NC1CC1	SKN-1 block 46
CSc1ccc(/C=N/N2CCN(Cc3ccc(Cl)cc3)CC2)cc1	SKN-1 block 55.4
O=C(c1cccnc1Nc1ccccc1F)N1CCOCC1	none
OC(c1ccc(Cl)c(F)c1)c1ncc(-c2cccc(C(F)(F)F)c2)[nH]1 (centres undefined)	none (no result: PREPL inhibitor)
CCOc1ccc(NC(=O)c2ccc3c(c2)S(=O)(=O)N=C2CCCCCN23)cc1	none (no result: PREPL inhibitor)
O=C(/C=C/c1ccc(Cl)cc1Cl)NC(=S)Nc1ccccn1	SKN-1 block 37.6
CCCCNC(=O)c1cc(-c2ccc(F)cc2)on1	none
Fc1ccc(-c2cn3cc(C(F)(F)F)cc(Cl)c3n2)cc1	SKN-1 block 35.0
CCCOc1ccc(/C(O)=C2/C(=O)C(=O)N(c3cc(C)on3)C2c2ccc(C(=O)OC)cc2)cc1 (centres undefined)	SKN-1 block 40.4
COc1ccc(NC(=O)CN2CCN(Cc3ccc4c(c3)OCO4)CC2)cc1OC	SKN-1 block 37.3
O=c1c2ccccc2oc2ccc(-c3ccc4cc[nH]c4c3)cc12	SKN-1 block 70
COCCN1CC(C(=O)NCCc2nc(C)c(C)s2)CCC1=O (centres undefined)	none
CCNC(=S)N(Cc1cc2cc(C)c(C)cc2[nH]c1=O)C1CCCC1	none
Fc1ccc(-c2nnc(-c3ccc(F)cc3)o2)cc1	SKN-1 block 38.7 (no result: PREPL inhibitor)
COCCn1c(CCC(=O)O)nc2c1c(=O)[nH]c(=O)n2CC(C)C	SKN-1 block 32
CCCCNS(=O)(=O)c1ccc2nc(SCC(=O)c3ccccc3OC)[nH]c2c1	TbMetRS inhib 13
CCCS(=O)(=O)NC(=O)C1(C)CCN(C(=O)c2ccc(C(F)(F)F)cc2)C1 (centres undefined)	none (no result: PREPL inhibitor)
N#Cc1ccc(C(=O)Nc2cccc(NC(=O)c3ccco3)c2)c(F)c1	none
O=C(Nc1ccccc1)c1ccc(F)cc1F	none
COc1ccc(C2C(=O)c3ccccc3C2=O)cc1	none
O=C(/C=C\c1ccco1)Nc1nc(-c2ccc3ccccc3c2)cs1	SKN-1 block 39
CCCCCn1c(=O)[nH]c2cc(C(=O)N3CCN(c4ccc(C(C)=O)cc4)CC3)ccc2c1=O	none
Cc1cccc(NC(=S)N/N=C/c2ccc([N+](=O)[O-])s2)c1	SKN-1 block 43.5
Cc1nn(-c2ccccc2)c(C)c1C(=O)NNC(=O)C(F)(F)F	none
COC(=O)C1=C(C)N=c2s/c(=C/c3cccs3)c(=O)n2C1c1ccc(F)cc1 (centres undefined)	SKN-1 block 35.2
COc1ccc(OCCN2CCC(C(=O)NC(c3ccc(OC)cc3)c3ccccn3)CC2)cc1 (centres undefined)	none (no result: PREPL inhibitor)
O=c1c(O[C@H]2O[C@@H](CO)[C@H](O)[C@@H](O)[C@@H]2O)c(-c2ccc(O)cc2)oc2cc(O)cc(O)c12	none
CC1(C(=O)Nc2ccc3c(c2)OCCO3)CSCC(=O)N1C1CC1 (centres undefined)	none (no result: PREPL inhibitor, eLon inh, hiPSC survival)
O=C(N/N=C/c1ccc(Cl)cc1)Nc1ccccc1	SKN-1 block 40.8
COc1ccc(NC(=O)Nc2ccc(N3CCOCC3)c3nonc23)c(OC)c1	SKN-1 block 44.0
Nc1nc(N)c(N=Nc2ccccc2)c(=O)[nH]1	none (no result: PREPL inhibitor)
CCCCCCCCN1C(=O)[C@H](CC(=O)NCc2cccc(C(F)(F)F)c2)C[C@@]2(C(=O)OC)CC(C)(C)CC=C12	none (no result: PREPL inhibitor, eLon inh, hiPSC survival)
OC[C@@H]1CN(Cc2cccs2)C[C@H](n2cnc3c(NCc4ccncc4)ncnc32)O1	none (no result: PREPL inhibitor)
CC1(C)CC(=O)C=C(c2cccc(O)c2)C1=O	none
O=C(/C=C\Nc1cccc(F)c1)c1cccs1	SKN-1 block 69
COc1cc(/C=N/N2CCN(c3ccccc3OC)CC2)ccc1OC(C)=O	none
COc1ccc(/C(N)=N/OC(=O)c2ccc(Br)o2)cc1	none
CC1(Cc2ccc(OC(F)(F)F)cc2)C(=O)Nc2ccc(OC(F)(F)F)cc21 (centres undefined)	SKN-1 block 37.9 (no result: PREPL inhibitor)
C#CCOCCOCCOCCNc1nc(N2CCN(C(=O)CCCCCCCCCCNC(=O)[C@H](CCCN=C(N)N)n3cc(C[C@@H](C)CC)nn3)CC2)nc(N2CCN(C(=O)CCCCCCCCCCNC(=O)[C@@H]([C@H](C)CC)n3cc(CCCCCN)nn3)CC2)n1	PREPL inhibitor 60 (no result: MT1-MMP act inh, SKN-1 block, TbMetRS inhib, eLon inh, hiPSC survival)
C(/C=C/c1ccco1)=N/N1CCN(c2ccccc2)CC1	SKN-1 block 59
Nc1ccn(C2CCCCO2)c(=O)n1 (centres undefined)	none (no result: PREPL inhibitor)
O=C(/C=C/c1ccccc1)NC(=S)NNC(=O)c1cccnc1	SKN-1 block 35.9
COc1ccc(NC(=O)CSc2ccc3nnc(-c4cccnc4)n3n2)c(OC)c1	PREPL inhibitor 45
c1ccc(-n2cnc3cc(NCc4ccccn4)ccc32)cc1	PREPL inhibitor 55.0
O=C(OCc1ccc([N+](=O)[O-])cc1Cl)c1cnccn1	none
COc1ccc(/C=N/NC(=O)c2ccc(COc3ccccc3Cl)o2)cc1	SKN-1 block 38.4
CCOC(=O)c1cnc(/N=C/N(C)C)s1	none
O=C(/C=C/Nc1ccc(F)cc1F)c1ccc(Br)cc1	none
O=S(=O)(CC(O)COc1ccccc1Cl)c1ccccc1 (centres undefined)	none
Cc1cc(C(=O)CN2C(=O)NC3(CCCc4ccccc43)C2=O)c(C)n1Cc1ccccc1 (centres undefined)	SKN-1 block 36
Cc1ccc2nc(SCC(=O)Nc3cccc([N+](=O)[O-])c3)[nH]c2c1	TbMetRS inhib 72.4
Fc1ccc(-c2nc3ccc(Cl)cn3c2Cc2ccsc2)cc1	SKN-1 block 40.4 (no result: PREPL inhibitor)
CCOC(=O)CSc1nc2ccccc2c(=O)n1CCN1CCOCC1	SKN-1 block 36.2

From PubChem
